Sampled rows, rich in hits. Any-hit rate of the full collection: about 0.99%.
Tn6 DDE FP: inhibitors of Tn6 peptide binding to human fibrin DD(E); P02675; Fibrin DD(E) TRITC-Tn6 fluorescence polarization displacement; inhibition, % at 8.3 µM; actives 0.21% (n = 370,000); AID 720509;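 active = inhibition above a per-campaign cutoff: mean of compounds within control limits plus 3 SD, cut at about 15% in these data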;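 note: 0% = median of all compound wells on the plate and 100% = blocking peptide control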
DDE Tn7 FP inh: inhibitors of Tn7 peptide binding to human fibrin DD(E) | P02675 | FP displacement of FITC-Tn7 peptide from fibrin DD(E); 0% = median of compound wells per plate | inhibition, % at 8.3 µM | actives 0.13% (n = 370,000);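 active = inhibition above the mean of compounds falling within the control limits plus 3 SD of them, cut at about 14% in these data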;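 note: 0% = plate median of compound wells and 100% = 10 µM Aha-Tn7 peptide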
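System: human fibrin DD(E); quantity: Fibrin-DD(E) at 2 µM final; also added: fluorescent Tn7 probe at 0.1 µM; compound dosing: single nominal test concentration of 8.3 µM per compound; schedule: 10 min preincubation, 3 h with tracer, room temperature; detection: fluorescence polarization of the labelled Tn7 tracer; repeats: one replicate per compound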
ABCG2 block: human ABCG2 inhibition, ABCB1 as counter-screen | IgMXP3 cells, JC-1 efflux, flow cytometry | inhibition, % at 6.6 µM | Q9UNQ0 | AID 1325 | actives 0.1% (n = 190,000);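 active = inhibition above 80%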;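 note: 0% = DMSO and 100% = nicardipine control wells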
Target sequence (Q9UNQ0 whole entry, looked up): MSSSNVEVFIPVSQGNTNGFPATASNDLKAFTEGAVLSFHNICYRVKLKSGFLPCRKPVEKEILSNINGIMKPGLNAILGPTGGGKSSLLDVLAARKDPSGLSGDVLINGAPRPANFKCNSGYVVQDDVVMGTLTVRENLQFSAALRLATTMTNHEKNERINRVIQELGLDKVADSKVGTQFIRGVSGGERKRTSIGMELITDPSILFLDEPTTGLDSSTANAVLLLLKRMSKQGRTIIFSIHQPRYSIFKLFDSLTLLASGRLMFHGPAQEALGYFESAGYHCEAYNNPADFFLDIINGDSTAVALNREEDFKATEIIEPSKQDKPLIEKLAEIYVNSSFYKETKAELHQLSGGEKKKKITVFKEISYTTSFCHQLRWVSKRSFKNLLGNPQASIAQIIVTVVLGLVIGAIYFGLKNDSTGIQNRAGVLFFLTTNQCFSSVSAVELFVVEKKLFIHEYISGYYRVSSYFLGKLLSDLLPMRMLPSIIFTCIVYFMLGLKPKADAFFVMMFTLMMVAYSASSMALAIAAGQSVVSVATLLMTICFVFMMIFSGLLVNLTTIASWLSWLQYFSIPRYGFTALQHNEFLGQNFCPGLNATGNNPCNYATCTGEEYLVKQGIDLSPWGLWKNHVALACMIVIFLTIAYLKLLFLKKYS
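test system = two drug-resistant human cell lines, ABCG2 and ABCB1 | amount = 3 million cells/mL final, two lines in 1:1 ratio | reagent = JC-1 transporter substrate | doses = one concentration, 6.6 µM final | incubation = 10 min at 25 °C | signal = flow cytometric JC-1 green MFI at 530 nm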
GRK2 inh: blocks RNA aptamer binding to human GRK2. P25098. bead flow cytometry, FAM-aptamer displacement from GRK2. inhibition of aptamer binding, % at 10 µM. actives 0.59% (n = 330,000);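 active = inhibition of aptamer binding above 40%, roughly 3 SD of noise, on plates passing a quality check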;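 note: median bead fluorescence of bound FAM aptamer so fluorescent compounds give negative values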
ABCB1 block: inhibitors of human ABCB1 transporter, ABCG2 counter-screen. inhibition, % at 6.6 µM. actives 0.067% (n = 190,000). P08183. CCRF-Adr cells, JC-1 efflux, flow cytometry; in the data active = inhibition above about 40%;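 note: 0% = vehicle and 100% = reference inhibitor; higher value means more JC-1 retained so stronger ABCB1 efflux block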
Ins promoter up: MIN6 insulin promoter up-regulation. MIN6 insulin promoter-GFP reporter, high-content imaging; active compounds read high. z-score at 5 µM. actives 0.3% (n = 190,000). AID 1625;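 active = z-score above 3 at 5 µM with at least 500 cells counted in the well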
DDE Tn7 confirm: confirmation of inhibitors of Tn7 binding to human fibrin DD(E); shares compounds with DDE Tn7 FP inh; FP displacement of TRITC-Tn7 peptide from DD(E); 0% set at plate's compound-well median; inhibition, % at 8.3 µM; actives 5% (n = 460);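 active = inhibition above the campaign cutoff, the mean of compounds within control limits plus 3 SD, cut at about 14% in these data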;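 note: 100% = median FP of high control wells holding Aha-Tn7 inhibitor peptide; displacers lower polarization since freed probe rises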
DDE Tn7 FP ctr: counter-screen hit for Tn7 peptide-fibrin DD(E) binding disruption; actives 3% (n = 460); shares compounds with DDE Tn7 FP inh; inhibition, % at 8.3 µM; TRITC-Tn7 probe displacement, fluorescence polarization;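 active = inhibition above the cutoff, the mean of compounds lying between the control bounds plus 3 SD of those compounds, cut at about 17% in these data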;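 note: 0% = median of compound sample wells and 100% = excess unlabeled Aha-Tn7 peptide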
* marks the source's active call; other numbers are inactive results; x = not tested or not shown.

SMILES | Tn6 DDE FP | DDE Tn7 FP inh | ABCG2 block | GRK2 inh | ABCB1 block | Ins promoter up | DDE Tn7 confirm | DDE Tn7 FP ctr
COc1ccc(C2c3ccc(O)cc3Oc3ncn4nc(-c5ccccn5)nc4c32)cc1OC (centres undefined) | 5 | -8 | x | 1 | x | -0.4 | x | x
CCN(CC)C(=O)N1CCN(C)CC1 | 7 | 15* | 2 | 0 | x | -0.05 | 0 | 2
CCOC(=O)[C@@]12CN(C(=O)OC(C)(C)C)CC=C1N(Cc1ccc(OC)cc1)C(=O)[C@H]2CC(=O)N1CCCCC1 | 0 | -4 | x | x | x | x | x | x
O=C(O)c1ccccc1C1=Nc2ccc(O)cc2Oc2cc(O)ccc21 | 9 | 35* | 1 | 36 | 0 | -0.05 | 5 | -6
COCCNCC1C(Oc2ccc(Cl)cc2)C(=O)N1c1ccccc1C (centres undefined) | 7 | 4 | 2 | 1 | 1 | -0.37 | x | x
O=C(CSc1nnc(CNC(=O)c2ccco2)o1)Nc1cccc(Cl)c1 | 1 | 16* | x | 3 | x | x | -1 | -4
CCOC(=O)c1csc(NC(=O)C2CCCN(S(=O)(=O)c3cc(OC)ccc3OC)C2)n1 (centres undefined) | -3 | 0 | x | x | x | x | x | x
O=C(Cn1nc(C(=O)O)c2ccccc2c1=O)Nc1cc(C(F)(F)F)ccc1-n1cncn1 | 5 | 15* | x | 3 | x | x | -3 | -6
COc1ccc([C@H]2CC(=O)C=C(c3ccc(Cl)c(F)c3)C2)cc1 | -7 | 14* | x | 4 | x | x | 7 | 5
CC(C)C(=O)N[C@@H]1c2ccccc2CC[C@@H]1OCc1ccccc1 | 5 | 14* | x | 8 | x | x | 0 | -4
O=C(c1cc(F)ccc1F)N1CCC(Oc2cccnc2)CC1 | -1 | 2 | x | x | x | x | x | x
Nc1nc(CN2CCN(c3ccccc3F)CC2)nc(Nc2ccc3c(c2)OCCO3)n1 | -9 | 0 | 3 | 0 | 1 | -0.95 | x | x
O=S1(=O)c2ccc(Br)cc2OC[C@@H](Cc2ccccc2)N1Cc1cn(Cc2ccc(C(F)(F)F)cc2)nn1 | 9 | -2 | x | x | x | x | x | x
COc1ccc(C(=O)N2CCN(c3ccc(NC(=O)c4ccco4)cc3)CC2)cc1 | -1 | 14* | x | 0 | x | x | -2 | -6
CCOC(=O)Cn1c(-c2ccccc2)cc(SC)c(C#N)c1=O | -3 | 14* | x | 3 | x | x | 3 | -3
O=[N+]([O-])c1ccc(CP(=O)(c2ccccc2)c2ccccc2)cc1 | 3 | 14* | x | 3 | x | x | 8 | 2
Cc1cccc(NC(=O)c2ccc(C(=O)c3ccccc3)cc2)n1 | -3 | 20* | x | 0 | x | x | 5 | -1
CC(C)(CNc1ccc([N+](=O)[O-])cc1C#N)N1CCOCC1 | 2 | 15* | 2 | 2 | 1 | x | 5 | 2
CCCC/C=C1/[C@H](CC)N(C)C2=N[C@@H](c3ccccc3)CC(=O)N21 | 1 | 2 | x | x | x | x | x | x
COC(=O)C1=C(C)N(Cc2cccc(C(F)(F)F)c2)C(=NCc2ccc3c(c2)OCO3)NC1c1ccc(F)cc1 (centres undefined) | -5 | -5 | x | x | x | x | x | x
CCOC(=O)Cn1cnc(C)c1 | -3 | -1 | x | x | x | x | x | x
CCOC(=O)[C@]12CCCCC/C=C\1N(Cc1ccc(OC)cc1)C(=O)[C@H]2CC(=O)N1CCC(c2ccccc2)CC1 | -3 | -10 | x | x | x | x | x | x
CC(=O)Nc1ccc(S(=O)(=O)n2nc(-c3ccc(C)cc3)nc2N)cc1 | -4 | 14* | 3 | 3 | 1 | -1 | -1 | -5
C[C@H]1[C@@H](C(=O)N2CCCC2)CC(=O)/C(=N/OCc2ccccc2)C[C@@H]1c1ccccc1 | 10 | 6 | x | x | x | x | x | x
C[C@H]1C2CC(OC(=O)Nc3cccc(F)c3)C(C2)[C@H]2CCCCN21 (some centres undefined) | 3 | 8 | x | x | x | x | x | x
SMILES | Tn6 DDE FP | DDE Tn7 FP inh | ABCG2 block | GRK2 inh | ABCB1 block | Ins promoter up | DDE Tn7 confirm | DDE Tn7 FP ctr
O=C1[C@H](Cc2ccccc2)NCC=CC[C@H](c2ccco2)N1Cc1ccccc1 | -3 | 16* | x | x | x | x | 2 | -5
COc1cccc(OC)c1C(=O)OCC(=O)NCCCc1ccccc1 | -5 | 15* | x | 0 | x | x | -3 | -10
COc1ccc(N(CC(=O)NCc2ccc3c(c2)OCO3)S(=O)(=O)c2ccc(O)c(C(=O)O)c2)cc1 | 2 | 15* | x | x | x | x | -2 | -9
O=S(=O)(c1ccc(SCc2ccc(Br)cc2)nc1)N1CCCCC1 | 3 | 14* | x | x | x | x | -5 | -10
C[C@@]12CCC=C[C@H]1[C@H](c1ccc(/C=C/c3ccccc3)cc1F)N(Cc1ccccc1)C2=O | 11 | 16* | x | 0 | x | x | 8 | 3
O=C(c1cc(Cl)cc(Cl)c1)N1CC[C@H]2[C@H](CCCN2Cc2ccccc2)C1 | 6 | 3 | x | x | x | x | x | x
COc1ccc(NS(=O)(=O)c2ccc3c(c2)NC(=O)C(C)S3)cc1 (centres undefined) | -9 | 14* | x | 4 | x | x | -2 | -7
CC(=O)c1ccccc1NC(=O)CCCNC(=O)c1ccc(Cl)cc1 | 9 | 15* | x | 0 | x | x | 10 | 3
Cc1c(NS(=O)(=O)c2cc([N+](=O)[O-])ccc2Cl)c(=O)n(-c2ccccc2)n1C | 0 | 14* | x | 0 | x | x | -6 | -10
CC1CCCCN1C(=O)c1ccc(C(=O)N2CCCCC2C)cc1 (centres undefined) | 5 | 4 | 2 | 0 | 1 | 0.06 | x | x
COc1ccc([C@@H]2C[C@@H](c3ccccc3)Oc3c(C)ccc(C(C)C)c32)cc1 | -4 | 14* | x | 1 | x | x | 10 | 7
CN(Cc1ccc(Cl)c(Cl)c1)C(C(=O)NCc1ccccc1)c1ccc(C(F)(F)F)cc1 (centres undefined) | -3 | 0 | x | x | x | x | x | x
O=C1C=C(NCc2ccncc2)CC(c2ccccc2)C1 (centres undefined) | 2 | 6 | 0 | 0 | 0 | -0.25 | x | x
O=C1NN(c2ccccc2)C(=O)/C1=C/c1ccc(-c2ccc(Cl)c(C(=O)O)c2)o1 | 1 | 4 | -1 | x | 0 | 0.02 | x | x
Cc1ccc(-c2nc3c(Br)cc(C)cn3c2Cc2cccc(Cl)c2)cc1 | 7 | -9 | x | x | x | x | x | x
O=C(N[C@H]1CC[C@@H]2SC[C@@H](C(=O)O)N2C1=O)OCC1c2ccccc2-c2ccccc21 | -3 | -9 | x | x | x | x | x | x
